Common to all, as to assay type: functional
Test [1] deals with Clostridioides difficile. Briefly: Antibacterial activity against Clostridium difficile ATCC 700057 after 16 hrs by two-fold serial dilution method. The conditions noted are these: ATCC 700057, 16 h. The method in brief: (§1)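 CLSI agar dilution MIC. Compounds are dissolved in 50% water in DMSO as a stock, twofold serially diluted in sterile water, then diluted 10-fold into Mueller-Hinton agar. Organisms are grown in MH broth at 35 °C for 8 h and adjusted to 0.5 McFarland. They are applied to the drug-containing plates by multipoint inoculator and incubated at 35 °C for 16 h. Vancomycin and demethylvancomycin serve as controls.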

The test system of test [2] is Clostridioides difficile. Briefly: Antibacterial activity against Clostridium difficile IQCC 23903 after 16 hrs by two-fold serial dilution method. The conditions noted are these: IQCC 23903, 16 h. The method in brief: as §1
The test system of test [3] is Clostridioides difficile. Briefly: Antibacterial activity against Clostridium difficile ATCC 700792 after 16 hrs by two-fold serial dilution method. The note with it: ATCC 700792, 16 h. In short, it runs like this: as §1
Test [4] has as its system Enterococcus faecalis. Briefly: Antibacterial activity against Enterococcus faecalis ATCC 700802 after 16 hrs by two-fold serial dilution method. The conditions noted are these: ATCC 700802, 16 h. In short, it runs like this: as §1
Test [5] can be described thus: Antibacterial activity against Clostridium difficile ATCC 43255 after 16 hrs by two-fold serial dilution method. The note with it: Clostridioides difficile, ATCC 43255, 16 h. The method in brief:
as §1

Test [6] has as its system Clostridioides difficile. As to the kind of experiment: Ratio of MIC for demethylvancomycin to compound MIC for Clostridium difficile ATCC 43255 after 16 hrs by two-fold serial dilution method.
For test [7], the system named is Clostridioides difficile. As to the kind of experiment: Ratio of MIC for demethylvancomycin to compound MIC for Clostridium difficile ATCC 700057 after 16 hrs by two-fold serial dilution method.
The test system of test [8] is Clostridioides difficile. Briefly: Ratio of MIC for vancomycin to compound MIC for Clostridium difficile ATCC 43255 after 16 hrs by two-fold serial dilution method.
Test [9] relates to Clostridioides difficile. Briefly: Ratio of MIC for vancomycin to compound MIC for Clostridium difficile IQCC 23903 after 16 hrs by two-fold serial dilution method.
Test [10] deals with Clostridioides difficile. Briefly: Ratio of MIC for vancomycin to compound MIC for Clostridium difficile ATCC 700057 after 16 hrs by two-fold serial dilution method.
Test [11] concerns Clostridioides difficile. As to the kind of experiment: Ratio of MIC for vancomycin to compound MIC for Clostridium difficile ATCC 700792 after 16 hrs by two-fold serial dilution method.
Test [12] has as its system Clostridioides difficile. Briefly: Ratio of MIC for demethylvancomycin to compound MIC for Clostridium difficile IQCC 23903 after 16 hrs by two-fold serial dilution method.
The subject of test [13] is Clostridioides difficile. As to the kind of experiment: Ratio of MIC for demethylvancomycin to compound MIC for Clostridium difficile ATCC 700792 after 16 hrs by two-fold serial dilution method.

SMILES strings stand for the structures. Converted amounts (≈) assume the structure as drawn.

`COc1ccc(CN[C@@]2(C)C[C@H](O[C@H]3[C@H](Oc4c5cc6cc4Oc4ccc(cc4Cl)[C@@H](O)[C@@H](NC(=O)[C@H](N)CC(C)C)C(=O)N[C@@H](CC(N)=O)C(=O)N[C@H]6C(=O)N[C@H]4C(=O)N[C@H](C(=O)N[C@H](C(=O)O)c6cc(O)cc(O)c6-c6cc4ccc6O)[C@H](O)c4ccc(c(Cl)c4)O5)O[C@H](CO)[C@@H](O)[C@@H]3O)O[C@@H](C)[C@H]2O)cc1`: the MIC in [1] turned out to be 0.5 µg/mL (≈ 0.321 µM); in test [2], 0.5 µg/mL (≈ 0.321 µM); in test [3], 1 µg/mL (≈ 0.643 µM); in test [4], 16 µg/mL (≈ 10.3 µM); in test [5], 0.5 µg/mL (≈ 0.321 µM).
Take `CC(C)C[C@@H](N)C(=O)N[C@H]1C(=O)N[C@@H](CC(N)=O)C(=O)N[C@H]2C(=O)N[C@H]3C(=O)N[C@H](C(=O)N[C@H](C(=O)O)c4cc(O)cc(O)c4-c4cc3ccc4O)[C@H](O)c3ccc(c(Cl)c3)Oc3cc2cc(c3O[C@@H]2O[C@H](CO)[C@@H](O)[C@H](O)[C@H]2O[C@H]2C[C@](C)(NCc3ccc(F)cc3)[C@H](O)[C@H](C)O2)Oc2ccc(cc2Cl)[C@H]1O`: the MIC in [1] stood at 0.5 µg/mL (≈ 0.324 µM); in test [2], 0.5 µg/mL (≈ 0.324 µM); in [3] it was 0.5 µg/mL (≈ 0.324 µM); in [4], 16 µg/mL (≈ 10.4 µM); in [5], 0.5 µg/mL (≈ 0.324 µM).
As to `CC(C)C[C@@H](N)C(=O)N[C@H]1C(=O)N[C@@H](CC(N)=O)C(=O)N[C@H]2C(=O)N[C@H]3C(=O)N[C@H](C(=O)N[C@H](C(=O)O)c4cc(O)cc(O)c4-c4cc3ccc4O)[C@H](O)c3ccc(c(Cl)c3)Oc3cc2cc(c3O[C@@H]2O[C@H](CO)[C@@H](O)[C@H](O)[C@H]2O[C@H]2C[C@](C)(NCc3ccc(Cl)cc3)[C@H](O)[C@H](C)O2)Oc2ccc(cc2Cl)[C@H]1O`, the MIC in test [1] was 0.5 µg/mL (≈ 0.321 µM); in [2], 0.25 µg/mL (≈ 0.16 µM); in [3], 0.25 µg/mL (≈ 0.16 µM); in test [4], 16 µg/mL (≈ 10.3 µM); in [5], 0.25 µg/mL (≈ 0.16 µM). The Ratio in test [6], in [7], in [8], in test [9], in test [10] and in test [11] was 2 in each case. For the same molecule, the Ratio in [12] and in test [13] was 2 throughout.
Regarding `CC(C)C[C@@H](N)C(=O)N[C@H]1C(=O)N[C@@H](CC(N)=O)C(=O)N[C@H]2C(=O)N[C@H]3C(=O)N[C@H](C(=O)N[C@H](C(=O)O)c4cc(O)cc(O)c4-c4cc3ccc4O)[C@H](O)c3ccc(c(Cl)c3)Oc3cc2cc(c3O[C@@H]2O[C@H](CO)[C@@H](O)[C@H](O)[C@H]2O[C@H]2C[C@](C)(NCc3cc4ccccc4o3)[C@H](O)[C@H](C)O2)Oc2ccc(cc2Cl)[C@H]1O`, the MIC came to 0.5 µg/mL (≈ 0.319 µM) in [1]; 0.5 µg/mL (≈ 0.319 µM) in test [2]; 1 µg/mL (≈ 0.639 µM) in [3]; 8 µg/mL (≈ 5.11 µM) in [4]; 1 µg/mL (≈ 0.639 µM) in [5].
For `CC(C)C[C@@H](N)C(=O)N[C@H]1C(=O)N[C@@H](CC(N)=O)C(=O)N[C@H]2C(=O)N[C@H]3C(=O)N[C@H](C(=O)N[C@H](C(=O)O)c4cc(O)cc(O)c4-c4cc3ccc4O)[C@H](O)c3ccc(c(Cl)c3)Oc3cc2cc(c3O[C@@H]2O[C@H](CO)[C@@H](O)[C@H](O)[C@H]2O[C@H]2C[C@](C)(NCc3ccco3)[C@H](O)[C@H](C)O2)Oc2ccc(cc2Cl)[C@H]1O`, the minimum inhibitory concentration (MIC) in [1] is 0.5 µg/mL (≈ 0.33 µM); in test [2], 0.5 µg/mL (≈ 0.33 µM); in [3], 0.5 µg/mL (≈ 0.33 µM); in [4] it was 32 µg/mL (≈ 21.1 µM); in [5] it was 0.5 µg/mL (≈ 0.33 µM).
Take `CC(C)C[C@@H](N)C(=O)N[C@H]1C(=O)N[C@@H](CC(N)=O)C(=O)N[C@H]2C(=O)N[C@H]3C(=O)N[C@H](C(=O)N[C@H](C(=O)O)c4cc(O)cc(O)c4-c4cc3ccc4O)[C@H](O)c3ccc(c(Cl)c3)Oc3cc2cc(c3O[C@@H]2O[C@H](CO)[C@@H](O)[C@H](O)[C@H]2O[C@H]2C[C@](C)(NCc3cccs3)[C@H](O)[C@H](C)O2)Oc2ccc(cc2Cl)[C@H]1O`: the MIC was determined as 0.5 µg/mL (≈ 0.326 µM) in test [1]; 0.5 µg/mL (≈ 0.326 µM) in [2]; 0.5 µg/mL (≈ 0.326 µM) in test [3]; 32 µg/mL (≈ 20.9 µM) in test [4]; 0.5 µg/mL (≈ 0.326 µM) in test [5].
With `CCCCCCCCCCCCCN[C@@]1(C)C[C@H](O[C@H]2[C@H](Oc3c4cc5cc3Oc3ccc(cc3Cl)[C@@H](O)[C@@H](NC(=O)[C@H](N)CC(C)C)C(=O)N[C@@H](CC(N)=O)C(=O)N[C@H]5C(=O)N[C@H]3C(=O)N[C@H](C(=O)N[C@H](C(=O)O)c5cc(O)cc(O)c5-c5cc3ccc5O)[C@H](O)c3ccc(c(Cl)c3)O4)O[C@H](CO)[C@@H](O)[C@@H]2O)O[C@@H](C)[C@H]1O`, the MIC in test [1] came out at 2 µg/mL (≈ 1.24 µM); in test [2], 1 µg/mL (≈ 0.618 µM); in [3] it was 2 µg/mL (≈ 1.24 µM); in test [4], 4 µg/mL (≈ 2.47 µM); in [5], 1 µg/mL (≈ 0.618 µM).
As to `CC(C)=CCC/C(C)=C/CN[C@@]1(C)C[C@H](O[C@H]2[C@H](Oc3c4cc5cc3Oc3ccc(cc3Cl)[C@@H](O)[C@@H](NC(=O)[C@H](N)CC(C)C)C(=O)N[C@@H](CC(N)=O)C(=O)N[C@H]5C(=O)N[C@H]3C(=O)N[C@H](C(=O)N[C@H](C(=O)O)c5cc(O)cc(O)c5-c5cc3ccc5O)[C@H](O)c3ccc(c(Cl)c3)O4)O[C@H](CO)[C@@H](O)[C@@H]2O)O[C@@H](C)[C@H]1O`, the MIC in test [1] is 0.5 µg/mL (≈ 0.318 µM); in [2], 0.5 µg/mL (≈ 0.318 µM); in test [3] it was 0.5 µg/mL (≈ 0.318 µM); in [4], 16 µg/mL (≈ 10.2 µM); in [5] it was 0.5 µg/mL (≈ 0.318 µM).
Regarding `CC(C)CCN[C@@]1(C)C[C@H](O[C@H]2[C@H](Oc3c4cc5cc3Oc3ccc(cc3Cl)[C@@H](O)[C@@H](NC(=O)[C@H](N)CC(C)C)C(=O)N[C@@H](CC(N)=O)C(=O)N[C@H]5C(=O)N[C@H]3C(=O)N[C@H](C(=O)N[C@H](C(=O)O)c5cc(O)cc(O)c5-c5cc3ccc5O)[C@H](O)c3ccc(c(Cl)c3)O4)O[C@H](CO)[C@@H](O)[C@@H]2O)O[C@@H](C)[C@H]1O`, the minimum inhibitory concentration (MIC) worked out at 1 µg/mL (≈ 0.664 µM) in [1]; 0.5 µg/mL (≈ 0.332 µM) in test [2]; 1 µg/mL (≈ 0.664 µM) in test [3]; 32 µg/mL (≈ 21.3 µM) in test [4]; 1 µg/mL (≈ 0.664 µM) in [5].
Turning to `CC(C)C[C@@H](N)C(=O)N[C@H]1C(=O)N[C@@H](CC(N)=O)C(=O)N[C@H]2C(=O)N[C@H]3C(=O)N[C@H](C(=O)N[C@H](C(=O)O)c4cc(O)cc(O)c4-c4cc3ccc4O)[C@H](O)c3ccc(c(Cl)c3)Oc3cc2cc(c3O[C@@H]2O[C@H](CO)[C@@H](O)[C@H](O)[C@H]2O[C@H]2C[C@](C)(NCC3CCCCC3)[C@H](O)[C@H](C)O2)Oc2ccc(cc2Cl)[C@H]1O`, the minimum inhibitory concentration (MIC) in test [1] was found to be 0.5 µg/mL (≈ 0.326 µM); in test [2], 0.5 µg/mL (≈ 0.326 µM); in test [3], 1 µg/mL (≈ 0.653 µM); in test [4] it was 16 µg/mL (≈ 10.4 µM); in [5] it was 1 µg/mL (≈ 0.653 µM).
On to `CCC(CC)CN[C@@]1(C)C[C@H](O[C@H]2[C@H](Oc3c4cc5cc3Oc3ccc(cc3Cl)[C@@H](O)[C@@H](NC(=O)[C@H](N)CC(C)C)C(=O)N[C@@H](CC(N)=O)C(=O)N[C@H]5C(=O)N[C@H]3C(=O)N[C@H](C(=O)N[C@H](C(=O)O)c5cc(O)cc(O)c5-c5cc3ccc5O)[C@H](O)c3ccc(c(Cl)c3)O4)O[C@H](CO)[C@@H](O)[C@@H]2O)O[C@@H](C)[C@H]1O`, for which the MIC in test [1] was 2 µg/mL (≈ 1.32 µM); in test [2], 2 µg/mL (≈ 1.32 µM); in test [3], 2 µg/mL (≈ 1.32 µM); in [4], 32 µg/mL (≈ 21.1 µM); in test [5], 2 µg/mL (≈ 1.32 µM).
With `CC(C)C[C@@H](N)C(=O)N[C@@H]1C(=O)N[C@@H](CC(N)=O)C(=O)N[C@H]2C(=O)N[C@H]3C(=O)N[C@H](C(=O)N[C@H](C(=O)O)c4cc(O)cc(O)c4-c4cc3ccc4O)[C@H](O)c3ccc(c(Cl)c3)Oc3cc2cc(c3O[C@@H]2O[C@H](CO)[C@@H](O)[C@H](O)[C@H]2O[C@H]2C[C@](C)(N)C(O)[C@H](C)O2)Oc2ccc(cc2Cl)[C@H]1O` (stereo partly drawn) [DEMETHYLVANCOMYCIN], the MIC was 0.5 µg/mL (≈ 0.348 µM) in test [1]; 0.5 µg/mL (≈ 0.348 µM) in [2]; 0.5 µg/mL (≈ 0.348 µM) in [3]; more than 32 µg/mL in test [4]; 0.5 µg/mL (≈ 0.348 µM) in test [5].
Regarding `CN[C@H](CC(C)C)C(=O)N[C@H]1C(=O)N[C@@H](CC(N)=O)C(=O)N[C@H]2C(=O)N[C@H]3C(=O)N[C@H](C(=O)N[C@H](C(=O)O)c4cc(O)cc(O)c4-c4cc3ccc4O)[C@H](O)c3ccc(c(Cl)c3)Oc3cc2cc(c3O[C@@H]2O[C@H](CO)[C@@H](O)[C@H](O)[C@H]2O[C@H]2C[C@](C)(N)[C@H](O)[C@H](C)O2)Oc2ccc(cc2Cl)[C@H]1O` [VANCOMYCIN], the MIC in [1] is 0.5 µg/mL (≈ 0.345 µM); in test [2], 0.5 µg/mL (≈ 0.345 µM); in test [3] it was 1 µg/mL (≈ 0.69 µM); in [4] it was 32 µg/mL (≈ 22.1 µM); in test [5], 1 µg/mL (≈ 0.69 µM).

Source of the values: ChEMBL document CHEMBL2057152, “Synthesis and antibacterial activity against Clostridium difficile of novel demethylvancomycin derivatives” (2012).
